Reference: paper PMC12122681 (Nature Communications, 2025)

Tests used:
fungal IPC synthase = details: in words; cited from earlier work
[1] = tested on: unpurified membrane-embedded IPC synthase; details: cited from earlier work
Aur1-Kei1 complex = assay: Thermal shift assay; type: binding, Saccharomyces cerevisiae; details: 10 µM PI or 10 µM C6-ceramide, 1 h at 4 °C, 5% DMSO; compared to the control
Summary of the method: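 nanoDSF on 0.1 mg/mL purified complex in 25 mM HEPES pH 7.5, 150 mM NaCl, 0.01% LMNG. Protein was held 1 h at 4 °C with final 10 µM PI or 10 µM C6-ceramide in 5% DMSO. Intrinsic fluorescence at 330 and 350 nm was read from 35 to 95 °C at […]. Tm was taken from the first-derivative peak of Em350/Em330, averaged over three measurements.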

[2] = biological target: His-tagged S. cerevisiae IPC synthase complex (Aur1-Kei1), wild type (S. cerevisiae) (UniProt P36107); assay: MST
[3] = biological target: the F158Y and A240C mutations (Aur1-Kei1 mutant complexes); assay: MST
[4] = biological target: His-tagged Aur1-Kei1 complex with Aur1 H157Y (S. cerevisiae) (UniProt P36107); assay: MST
cryo-EM structure = biological target: the molecule itself; assay: cryo-EM structure
[5] = biological target: the molecule itself; assay: SEC + cross-linking + native gel or EMSA

In the case of `CCCCCCCCCC[C@H](C)[C@@H](O)[C@@H](C)/C=C(C)/C=C(\C)C(=O)[C@H](C)/C=C(\C)C(=O)O[C@H](CO)[C@@H](O)[C@H](O)C(=O)O` [khafrefungin], the “inhibition of fungal IPC synthase” value (fungal IPC synthase) is given as “effective inhibitors of fungal IPC synthase”.

In the case of `C=C1/C=C(\C)[C@H](CC)CC(=O)[C@H](C)C(=O)[C@@](O)(CO)C/C(OC)=C/[C@@H](C)C1` [rustmicin], the “inhibition of fungal IPC synthase” value (fungal IPC synthase) is listed as “effective inhibitors of fungal IPC synthase”.

In the case of ceramide, the “kinetic value for ceramide” value [1] is given as 3 µM and the “effect on protein stability” value (Aur1-Kei1 complex) is given as “did not enhance protein stability”.

For Aureobasidin A (peptide), the Kd [2] was 0.0577 µM, the fold weakening of the binding affinity against the WT complex [3] was 1.5 to 2 fold and the fold reduction in binding affinity against the WT complex [4] was 30 fold.

B1: S. cerevisiae Aur1, catalytic subunit of IPC synthase (enzyme)
chain: MANPFSRWFLSERPPNCHVADLETSLDPHQTLLKVQKYKPALSDWVHYIFLGSIMLFVFITNPAPWIFKILFYCFLGTLFIIPATSQFFFNALPILTWVALYFTSSYFPDDRRPPITVKVLPAVETILYGDNLSDILATSTNSFLDILAWLPYGLFHFGAPFVVAAILFVFGPPTVLQGYAFAFGYMNLFGVIMQNVFPAAPPWYKILYGLQSANYDMHGSPGGLARIDKLLGINMYTTAFSNSSVIFGAFPSLHSGCATMEALFFCYCFPKLKPLFIAYVCWLWWSTMYLTHHYFVDLMAGSVLSYVIFQYTKYTHLPIVDTSLFCRWSYTSIEKYDISKSDPLAADSNDIESVPLSNLELDFDLNMTDEPSVSPSLFDGSTSVSRSSATSITSLGVKRA
modifications: two major bands likely correspond to the glycosylated and non-glycosylated forms (sites not given)
With B1 the “stoichiometry N” value (cryo-EM structure) was 2.

B2: S. cerevisiae IPC synthase complex (Aur1-Kei1 complex), wild type (complex)
chain 1: B1 chain
chain 2: MRSSLLTLPKSFLGFMPLYLAVEIVLGISILNKCSGAYGILALFTGHPLDFMQWIAYLWSVFTLIVFSQGLYLIHKPNLLVFSQICVLYTIDTISTCFFTLWFTTQWFTLEDTANIDGNNALQSNPISTGKLTERGIDISKQSATESYEYTMTILITLVSLIFRFYFNFILASFVQELLHHPKYLVDRDDVEQNLKNKPIWKRLWAKSQKGCYKLCKNLLE
modifications: two major bands likely correspond to the glycosylated and non-glycosylated forms (sites not given)
With B2 the “stoichiometry N” value [5] was 2.
